Results from PMC7217345 (Annals of Oncology, 2020).

Experiments:
[1] = test system: patients with metastatic castration-resistant prostate cancer; assay: Phase I dose escalation; type: in vivo, human
Outline: (§1)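 Open-label, single-centre 3+3 escalation in mCRPC. Capivasertib was given b.i.d. 4/7, starting at 320 mg with predefined escalation and de-escalation. A 7-day cycle 0 (single dose on D1) preceded 28-day cycles of capivasertib plus enzalutamide 160 mg daily. MTD/RP2D was the highest level with ≥6 patients and <1/3 with DLT. AEs were graded by CTCAE v4.0 from first dose to 30 days post-discontinuation. All treated patients were included.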

[2] = test system: pSer9 GSK3β; assay: Pharmacodynamics: phosphorylated Ser9 GSK3β in platelet-rich plasma; type: in vivo, human; details: 400 mg alone (cycle 0)
Outline: (§2)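 mCRPC patients took a single capivasertib dose on cycle 0 day 1, followed by PK and PD sampling. Combination with enzalutamide 160 mg daily began at C1D1, with capivasertib b.i.d. on a 4/7 schedule. Platelet-rich plasma and hair follicles were assayed for pSer9 and total GSK3β and for pThr246 and total PRAS40. Statistics used one-way ANOVA with […] and Dunnett's tests, with P<0.05 as significant.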

[3] = test system: pThr246 PRAS40; assay: Pharmacodynamics: phosphorylated Thr246 PRAS40 in hair follicles; type: in vivo, human
Outline: as §2

[4] = Plasma pharmacokinetics of capivasertib; type: in vivo, human
Outline: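 Venous blood was sampled serially up to 48 h post-dose on C0D1 (capivasertib alone) and on C2D1, C2D4 and C2D11 (with enzalutamide). Cmax, Tmax and AUC8h were derived. Geometric means of dose-normalised Cmax and AUC8h were compared between cycle 2 and cycle 0.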

[5] = test system: patients; details: 4 days on and 3 days off every week (4/7); cited from earlier work
[6] = test system: pERK; assay: IHC for pERK expression in tumour biopsies; type: in vivo, human; details: with enzalutamide, including two of the responders
[7] = test system: patients with metastatic castration-resistant prostate cancer; assay: Treatment-related adverse events; type: in vivo, human; details: Total N=15, with enzalutamide
Outline: as §1

[8] = test system: metastatic prostate cancer patients; details: overall population; marked benefit for PTEN loss; cited from earlier work

Compound: NC1(C(=O)N[C@@H](CCO)c2ccc(Cl)cc2)CCN(c2nc[nH]c3nccc2-3)CC1 [capivasertib]
- patients experiencing a DLT (maculopapular rash) ([1]; 400 mg b.i.d., with enzalutamide): 1/6
- RP2D (recommended phase II dose) ([1]; 4/7 schedule, with enzalutamide 160 mg daily): 400 mg b.i.d.
- fatal SAEs ([1]; all dose levels): no fatal SAEs
- patients with dosing interruption or reduction ([1]; beyond cycle 1, six of fourteen patients): 42.9%
- dosing interruptions or reductions due to AEs ([1]; during the DLT period, five of nine patients): 55.6%
- AEs judged to be treatment-related ([1]; of 259 AEs, safety population): 42.5%
- AEs reported ([1]; safety population, all dose levels): 259
- mean decrease in pGSK3β compared with baseline ([2]; 2 h after dose): 56%
- mean decrease in pGSK3β compared with baseline ([2]; 4 h after dose): 44%
- mean decrease in pGSK3β compared with baseline ([2]; 8 h after dose): 22%
- mean percentage reduction in PRAS40 ([3]; 320 mg with enzalutamide): −34%
- mean percentage reduction in PRAS40 ([3]; 320 mg without enzalutamide): 38%
- mean percentage reduction in PRAS40 ([3]; 400 mg with enzalutamide): 22%
- mean percentage reduction in PRAS40 ([3]; 400 mg without enzalutamide): 23%
- mean percentage reduction in PRAS40 ([3]; 480 mg with enzalutamide): 40%
- mean percentage reduction in PRAS40 ([3]; 480 mg without enzalutamide): 26%
- patients in whom enzalutamide decreased both Cmax and AUC ([4]; compared with capivasertib monotherapy): 11 out of 13
- approximate mean decrease of Cmax and AUC ([4]; cycle 2 (with enzalutamide) compared with cycle 0 (monotherapy)): ~40%
- single-agent recommended phase II dose (RP2D) [5]: 480 mg b.i.d.
- pERK expression by IHC, post-treatment vs baseline [6]: increased after treatment in three patients
- Hyper-glycaemia, Grade 3/4 [7]: 26.7%

Compound: CC(C)NC[C@@H](C(=O)N1CCN(c2ncnc3c2[C@H](C)C[C@H]3O)CC1)c1ccc(Cl)cc1 [ipatasertib]
- rPFS, abiraterone with vs without ipatasertib [8]: improved rPFS
